Screens from PubChem BioAssay.
In the library only some 4.5% were active in any assay of this set; here they are far more common.
GPR7 antagonist: blocks human GPR7 receptor signaling. P48145. GPR7-expressing cells, fluorescence antagonist assay. inhibition, % at 4.4 µM. 290,000 tested, 1.1% active. AID 1861; in the data active = inhibition above about 16%, passing the limit was not always enough;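 note: cells stimulated with the agonist NPW; 0% = agonist with vehicle and 100% = vehicle without agonist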
CHO parental Ca: signal in parental CHO cells, OX1R antagonist counter-screen; parental CHO-K1, ATP-induced calcium, Fluo-8 fluorescence; 330,000 tested, 0.63% active; inhibition, % at 5.6 µM;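 active = inhibition above that plate's mean sample inhibition plus 3 SD, cut at about 26% in these data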;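 note: 0% = ATP-challenged DMSO wells and 100% = DMSO wells without ATP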
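Assay system: untransfected parental CHO cell line. Also added: ATP agonist challenge. Dosing: one dose, 5.6 µM nominal. Measured by: Fluo-8 fluorescence. Read-out: % inhibition. Benchmarks: ATP wells versus no-ATP DMSO wells. Repeats: no replicates.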
OX1R antag-1: blocks the human orexin 1 receptor. 330,000 tested, 1.8% active. OX1R-expressing cells, FRET antagonist read-out. inhibition, % at 6.6 µM. AID 485270; in the data active = inhibition mostly above about 38%, no sharp cut-off; inactive = mostly below about 40%;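 note: 0% = agonist challenge alone and 100% = reference antagonist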
Target sequence (O43613 whole entry, looked up): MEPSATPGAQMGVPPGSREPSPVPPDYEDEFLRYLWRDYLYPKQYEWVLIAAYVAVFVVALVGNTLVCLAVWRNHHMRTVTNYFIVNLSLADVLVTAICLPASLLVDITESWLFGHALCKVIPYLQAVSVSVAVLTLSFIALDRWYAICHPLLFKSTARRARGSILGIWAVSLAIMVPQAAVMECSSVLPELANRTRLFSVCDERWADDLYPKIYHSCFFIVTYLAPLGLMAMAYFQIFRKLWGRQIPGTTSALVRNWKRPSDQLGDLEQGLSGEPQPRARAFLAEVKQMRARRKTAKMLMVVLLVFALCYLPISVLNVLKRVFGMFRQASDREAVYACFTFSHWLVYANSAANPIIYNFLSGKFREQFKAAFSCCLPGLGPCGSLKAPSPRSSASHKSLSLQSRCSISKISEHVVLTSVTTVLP
TAAR1 antagonist: antagonists of human TAAR1. CHO RD-HGA16 TAAR1, Fluo-8 calcium fluorescence, antagonist. inhibition, % at 3 µM. 360,000 tested, 1.5% active;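 active = inhibition above a per-plate cutoff, the mean inhibition of test compounds on that plate plus 3 SD, cut at about 49% in these data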;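 note: 0% = DMSO plus EC80 beta-PEA response and 100% = DMSO alone without agonist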
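Test system – hTAAR1-expressing CHO RD-HGA16 cells, Gα16-coupled · Reagent – β-PEA at EC80 concentration, post-compound challenge · Compound dosing – 3 µM, single point · Timing – 140 s kinetic read after compound, 140 s after agonist · Detection – Fluo-8 intracellular calcium dye fluorescence, real-time kinetic reads · Control set – DMSO and EC80 PEA controls · Repeats – n of 1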
OX1R antag-2: human HCRTR1 antagonism; inhibition, % at 5 µM; O43613; 330,000 tested, 0.43% active; CHO/OX1R cells, Fluo-8 calcium fluorescence, orexin A;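 active = inhibition above its plate's threshold, mean inhibition of all tested compounds on the plate plus 3 SD, cut at about 37% in these data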;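 note: 0% = orexin A challenge wells and 100% = SB-334867-A antagonist wells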
TAAR1 ag: human TAAR1 agonism; Q96RJ0; CHO RD-HGA16 TAAR1, Fluo-8 calcium fluorescence; vehicle wells 0%, saturating PEA agonist 100%; activation, % at 3 µM; 360,000 tested, 0.99% active; AID 624467;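 active = activation above the mean activation of all test compounds in the run plus 3 SD, cut at about 38% in these data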
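test system = CHO RD-HGA16 cells carrying human TAAR1 plus Gα16 | schedule = 17-24 h seeding, 75 min 37 °C dye, 30 min RT | compound dosing = 3 µM single concentration | control set = DMSO and PEA EC100 | replicates = n 1 | signal = Fluo-8 fluorescence, 5 s baseline then 140 s kinetic read | measure = percent activation vs PEA EC100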
TAAR1 ag conf: human TAAR1 agonism, confirmed | shares compounds with TAAR1 ag | CHO RD-HGA16 TAAR1, Fluo-8 calcium fluorescence; scaled: DMSO 0%, maximal phenethylamine 100% | activation, % at 3 µM | 2,400 tested, 82% active;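 active = activation above a cutoff set at the run's mean compound activation plus 3 SD, cut at about 39% in these data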
Ga16 ag counter: nonselective agonism, TAAR1 counter-screen | activation, % at 3 µM | CHO-Ga16 parental, Fluo-8 calcium fluorescence; normalized to maximal ATP response, DMSO zero | shares compounds with TAAR1 ag | AID 651787 | 2,400 tested, 50% active;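 active = activation above the run cutoff, the mean activation over all tested wells plus 3 SD, cut at about 12% in these data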;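 note: 0% = DMSO wells and 100% = maximal ATP response on the peak over basal ratio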
TAAR1 desensitize: human TAAR1 agonist that also desensitizes the receptor | inhibition, % at 3 µM | CHO RD-HGA16 hTAAR1, Fluo-8 calcium, beta-PEA response inhibition | 2,400 tested, 46% active | shares compounds with TAAR1 ag;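 active = inhibition above the run cutoff, the mean inhibition of all test compounds plus 3 SD, cut at about 49% in these data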;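 note: beta-PEA stimulus applied at its EC80; loss of beta-PEA calcium signal after compound pretreatment read as receptor desensitization; 0% = DMSO with beta-PEA at EC80 and 100% = DMSO alone without agonist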
Ga16 nonsel ant: nonselective Ga16 antagonist in TAAR1 agonist counter-screen; shares compounds with TAAR1 ag; CHO-Ga16 ATP-induced calcium, Fluo-8 fluorescence; inhibition, % at 3 µM; 2,400 tested, 39% active;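 active = inhibition above the plate's mean compound inhibition plus 3 SD, computed per plate, cut at about 22% in these data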;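 note: 0% = EC80 ATP with DMSO and 100% = DMSO wells without ATP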
* hit, by the source's call; · = no result given.

SMILES	GPR7 antagonist	CHO parental Ca	OX1R antag-1	TAAR1 antagonist	OX1R antag-2	TAAR1 ag	TAAR1 ag conf	Ga16 ag counter	TAAR1 desensitize	Ga16 nonsel ant
CCCCCc1c(-c2ccccc2)ncn1CCc1ccccc1OC	·	·	·	7	·	13	·	·	·	·
CCCC(C(=O)Nc1ccc(S(=O)(=O)N2CCOCC2)cc1)c1ccccc1 (stereo not drawn)	·	11	5	57*	28	96*	86*	46*	69*	34*
C/C(=N\NC(=O)c1ccccc1)c1cc2cc([N+](=O)[O-])ccc2oc1=O	-1	6	36	-11	-40	10	·	·	·	·
CCC(=NCCc1ccccc1)C1=C(O)CCC1=O	-13	-20	18	87*	-10	87*	104*	2	93*	-3
CC(C)(C)c1ccc(OCCNCc2ccccc2)cc1	4	-14	0	14	-19	71*	72*	34*	21	11
C[C@H]1CN[C@@H](CCO)/C1=C\c1ccccc1	·	·	·	-2	·	43*	53*	1	29	10
O=C1c2nccnc2C(=O)N1c1ccc(F)cc1	-12	-10	1	1	-9	0	·	·	·	·
N#Cc1ccc(OCCCN2CCC(C(O)(c3ccccc3)c3ccccc3)CC2)cc1	·	·	·	25	·	40*	54*	18*	27	17
CCCCc1c(-c2ccccc2OC)ncn1CCc1cccc(Cl)c1	·	·	·	47	·	66*	84*	19*	83*	34*
CN(C)C(=O)CSc1nnc(-c2ccco2)n1-c1ccccc1	·	·	·	8	·	-1	·	·	·	·
Cc1cc(C(=O)CSc2nnnn2C)c(C)n1CCc1ccc(F)cc1	2	-11	2	11	-15	44*	63*	6	14	10
c1ccc(CCN2CN=C(Nc3nc4ccccc4s3)NC2)cc1	-16	-56	10	51*	-33	79*	40*	0	11	3
COc1cccc2sc3ccc(C#CC4(N)CCCCC4)cc3c(=O)c12	-9	-14	6	17	-7	18	·	·	·	·
O=C(O)c1ccc(Cl)c(NCc2cccs2)c1	-14	-6	2	-14	-9	4	·	·	·	·
O=C(NCCNc1ccc([N+](=O)[O-])cc1)c1cccs1	-13	4	9	-6	-6	3	·	·	·	·
CC1(/[N+]([O-])=C/c2ccc(F)cc2)CCCCC1=O (stereo not drawn)	-18	3	9	-5	10	1	·	·	·	·
Clc1ccc(-c2ccc(C=Nc3ccc(N4CCOCC4)cc3)o2)cc1	-9	-10	32	-2	-9	54*	27	15*	16	18
Cc1cccn2c(CNCCc3ccccn3)c(C(=O)N3CCOCC3)nc12	-8	-5	24	9	-16	49*	68*	5	41	18
CC1=CC(C)(C)N(C(=O)c2ccccc2)c2ccc(C)cc21	13	·	·	52*	·	65*	71*	42*	69*	52*
CC(C)[C@H](NS(=O)(=O)c1ccc(F)cc1F)C(=O)N1CCC[C@H]1C(=O)NCCc1ccccc1Cl	·	·	·	64*	·	49*	76*	1	86*	11
CCN(CC)S(=O)(=O)c1ccc(C(=O)NCCSc2c[nH]c3ccccc23)cc1	-5	-8	16	86*	-29	55*	1	3	16	17
Nc1c(C(=O)NCc2ccc3c(c2)OCO3)nnn1-c1ccc(OC(F)(F)F)cc1	7	-11	6	-4	-5	5	·	·	·	·
COc1ccc(N(CC(O)CN2CCOCC2)S(=O)(=O)c2ccc(C)cc2)cc1 (stereo not drawn)	4	-15	15	7	-26	-2	·	·	·	·
CC(C)NC(=S)NC(=O)c1ccc(-c2ccccc2)cc1	-12	-19	8	-4	-26	49*	26	11	14	16
COc1cccc(Nc2nc(C(N)C3CCCCC3)cs2)n1 (stereo not drawn)	·	·	·	15	·	53*	47*	18*	28	23*
